# Measured values as given in ChEMBL document CHEMBL4130378, “Discovery of pentacyclic triterpene 3β-ester derivatives as a new class of cholesterol ester transfer protein inhibitors” (Eur J Med Chem, 2017).
# What was measured:
# [1] = target: T1, Cholesteryl ester transfer protein (Homo sapiens, UniProt P11597); test: Inhibition of recombinant human CETP after 3 hrs using fluorescent cholesteryl containing HDL after 3 hrs by fluorescence assay; conditions: read-out: IC50
# T1 sequence (P11597 whole entry): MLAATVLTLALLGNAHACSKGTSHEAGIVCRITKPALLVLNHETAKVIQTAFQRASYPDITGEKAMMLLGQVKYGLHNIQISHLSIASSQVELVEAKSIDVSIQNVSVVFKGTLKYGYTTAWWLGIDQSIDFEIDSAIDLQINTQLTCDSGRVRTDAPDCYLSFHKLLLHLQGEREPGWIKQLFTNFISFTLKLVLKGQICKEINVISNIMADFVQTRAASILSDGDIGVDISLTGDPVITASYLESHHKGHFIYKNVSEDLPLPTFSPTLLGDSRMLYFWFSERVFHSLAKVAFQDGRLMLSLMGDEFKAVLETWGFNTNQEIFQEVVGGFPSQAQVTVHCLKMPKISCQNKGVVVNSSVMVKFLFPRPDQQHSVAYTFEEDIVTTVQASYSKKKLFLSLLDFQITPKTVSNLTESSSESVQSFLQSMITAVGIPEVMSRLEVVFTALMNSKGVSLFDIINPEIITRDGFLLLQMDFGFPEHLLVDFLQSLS
# [2] = tested on: Mus musculus; test: Hypolipidemic activity in transgenic ap2-CETPTg mouse model assessed as reduction in plasma total cholesterol levels at 30 mg/kg, po qd for 14 days measured 2 hrs post dose on day 14 by automated lipid analyzer relative to control; format: functional; design: scale not given: the % may be the effect or the level left
# How it was run: (§1)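 ap2-CETPTg mice, which express human CETP in adipose tissue. Oral 30 mg/kg once daily for two weeks in DMSO/cremophor/saline 3:4:93. Retro-orbital blood drawn 2 h after the day-14 dose. HDL-C, LDL-C, TG and TC measured on an automated lipid analyzer, mean ± SD (n ≥ 6), versus control group.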
# [3] = Cmax in normal fed guinea pig at 30 mg/kg administered via oral gavage by LC-MS/MS analysis; format: ADME, organism-based, Cavia porcellus; design: dose 30 mg/kg, route oral; conditions: in vivo
# [4] = tested on: Mus musculus; test: Hypolipidemic activity in transgenic ap2-CETPTg mouse model assessed as reduction in plasma triglyceride levels at 30 mg/kg, po qd for 14 days measured 2 hrs post dose on day 14 by automated lipid analyzer relative to control; format: functional; design: scale not given: the % may be the effect or the level left; how it was run: as §1
# [5] = Terminal half life in normal fed guinea pig at 30 mg/kg administered via oral gavage by LC-MS/MS analysis; format: ADME, organism-based, Cavia porcellus; conditions: in vivo, read-out: beta t1/2 (converted)
# [6] = tested on: Cavia porcellus; test: Hypolipidemic activity in high-fat fed guinea pig model assessed as reduction in plasma triglyceride levels at 30 mg/kg administered via oral gavage as qd for 14 days measured 2 hrs post dose on day 14 relative to control; format: functional; design: scale not given: the % may be the effect or the level left
# How it was run: (§2)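 Male guinea pigs, 12 weeks old, fed a high-fat diet (2.5% coconut oil, 0.25% cholesterol) for two weeks. Gavage at 30 mg/kg once daily for two weeks while the diet continued. Plasma taken retro-orbitally 2 h after the day-14 dose. HDL-C, LDL-C, TG and TC reported as mean ± SD (n ≥ 6) versus the untreated high-fat model group.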
# [7] = Octanol-water partition coefficient, log P of the compound at pH 7.4 by HPLC based shake flask method; format: physicochemical
# [8] = tested on: Cavia porcellus; test: Drug metabolism in normal fed guinea pig assessed as formation of oleanolic acid at 30 mg/kg administered via oral gavage by LC-MS/MS analysis; format: ADME, organism-based; conditions: in vivo
# [9] = tested on: Mus musculus; test: Antihyperlipidemic activity in transgenic ap2-CETPTg mouse model assessed as increase in plasma HDL cholesterol levels at 30 mg/kg, po qd for 14 days measured 2 hrs post dose on day 14 by automated lipid analyzer relative to control; format: functional; how it was run: as §1
# [10] = tested on: Cavia porcellus; test: Hypolipidemic activity in high-fat fed guinea pig model assessed as reduction in plasma total cholesterol levels at 30 mg/kg administered via oral gavage as qd for 14 days measured 2 hrs post dose on day 14 relative to control; format: functional; design: scale not given: the % may be the effect or the level left; how it was run: as §2
# [11] = tested on: Mus musculus; test: Hypolipidemic activity in transgenic ap2-CETPTg mouse model assessed as reduction in plasma LDL cholesterol levels at 30 mg/kg, po qd for 14 days measured 2 hrs post dose on day 14 by automated lipid analyzer relative to control; format: functional; design: scale not given: the % may be the effect or the level left; how it was run: as §1
# [12] = MRT (0 to infinity) in normal fed guinea pig at 30 mg/kg administered via oral gavage by LC-MS/MS analysis; format: ADME, organism-based, Cavia porcellus; conditions: in vivo
# [13] = tested on: Cavia porcellus; test: Hypolipidemic activity in high-fat fed guinea pig model assessed as reduction in plasma LDL cholesterol levels at 30 mg/kg administered via oral gavage as qd for 14 days measured 2 hrs post dose on day 14 relative to control; format: functional; design: scale not given: the % may be the effect or the level left; how it was run: as §2
# [14] = MRT (0 to 48 hrs) in normal fed guinea pig at 30 mg/kg administered via oral gavage by LC-MS/MS analysis; format: ADME, organism-based, Cavia porcellus; conditions: in vivo
# [15] = AUC (0 to 48 hrs) in normal fed guinea pig at 30 mg/kg administered via oral gavage by LC-MS/MS analysis; format: ADME, organism-based, Cavia porcellus; design: time < 48 hr, dose 30 mg/kg, route oral; conditions: in vivo
# [16] = tested on: Cavia porcellus; test: Antihyperlipidemic activity in normal fed guinea pig model assessed as increase in plasma HDL cholesterol level at 30 mg/kg administered via oral gavage as qd for 14 days measured 2 hrs post dose on day 14 relative to control; format: functional
# How it was run: (§3)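 Male guinea pigs, 12 weeks old, on normal diet. Gavage at 30 mg/kg once daily for two weeks. Retro-orbital plasma collected 2 h after dosing on day 14. HDL-C and LDL-C reported as mean ± SD (n ≥ 6) versus vehicle control group.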
# [17] = tested on: Cavia porcellus; test: Hypolipidemic activity in normal fed guinea pig model assessed as reduction in plasma LDL cholesterol levels at 30 mg/kg administered via oral gavage as qd for 14 days measured 2 hrs post dose on day 14 relative to control; format: functional; design: scale not given: the % may be the effect or the level left; how it was run: as §3
# [18] = tested on: Cavia porcellus; test: Toxicity in high-fat fed guinea pig model assessed as effect on systolic blood pressure at 30 mg/kg administered via oral gavage as qd for 14 days; format: organism-based; conditions: in vivo, 336 h
# [19] = tested on: Cavia porcellus; test: Toxicity in normal fed guinea pig model assessed as effect on systolic blood pressure at 30 mg/kg administered via oral gavage as qd for 14 days; format: organism-based; conditions: in vivo, 336 h
# [20] = Aqueous solubility of the compound; format: physicochemical; conditions: buffer
# [21] = tested on: Cavia porcellus; test: Antihyperlipidemic activity in high-fat fed guinea pig model assessed as increase in plasma HDL cholesterol level at 30 mg/kg administered via oral gavage as qd for 14 days measured 2 hrs post dose on day 14 relative to control; format: functional; how it was run: as §2
# [22] = AUC (0 to infinity) in normal fed guinea pig at 30 mg/kg administered via oral gavage by LC-MS/MS analysis; format: ADME, organism-based, Cavia porcellus; design: dose 30 mg/kg, route oral, time infinity; conditions: in vivo
# [23] = Tmax in normal fed guinea pig at 30 mg/kg administered via oral gavage by LC-MS/MS analysis; format: ADME, organism-based, Cavia porcellus; conditions: in vivo
smiles,measurement,setting,value
C=C(C)[C@@H]1CC[C@]2(C(=O)O)CC[C@]3(C)[C@H](CC[C@@H]4[C@@]5(C)CC[C@H](OC(=O)CCCC(=O)O)C(C)(C)[C@@H]5CC[C@]43C)[C@@H]12,IC50,[1],38 µM
CC1(C)CC[C@]2(C(=O)O)CC[C@]3(C)C(=CC[C@@H]4[C@@]5(C)CC[C@H](OC(=O)CCN6CCOCC6)C(C)(C)[C@@H]5CC[C@]43C)[C@@H]2C1,IC50,[1],68.5 µM
CC1(C)CC[C@]2(C(=O)O)CC[C@]3(C)C(=CC[C@@H]4[C@@]5(C)CC[C@H](OC(=O)CCCC(=O)O)C(C)(C)[C@@H]5CC[C@]43C)[C@@H]2C1,IC50,[1],3.5 µM
CC1(C)CC[C@]2(C(=O)OCC(=O)O)CC[C@]3(C)C(=CC[C@@H]4[C@@]5(C)CC[C@H](OC(=O)CCCC(=O)O)C(C)(C)[C@@H]5CC[C@]43C)[C@@H]2C1,IC50,[1],38.9 µM
CC1(C)CC[C@]2(C(=O)O)CC[C@]3(C)C(=CC[C@@H]4[C@@]5(C)CC[C@H](OC(=O)CCCCC(=O)O)C(C)(C)[C@@H]5CC[C@]43C)[C@@H]2C1,IC50,[1],7 µM
CC1(C)CC[C@]2(C(=O)O)CC[C@]3(C)C(=C2C1)CC[C@@H]1[C@@]2(C)CC[C@H](OC(=O)CCCC(=O)O)C(C)(C)[C@@H]2CC[C@]13C,IC50,[1],10.3 µM
CC1(C)CC[C@]2(C(=O)O)CC[C@]3(C)C(=CC[C@@H]4[C@@]5(C)CC[C@H](OC(=O)CCC(=O)NCCS(=O)(=O)O)C(C)(C)[C@@H]5CC[C@]43C)[C@@H]2C1,IC50,[1],23.1 µM
CC1(C)CC[C@]2(C(=O)O)CC[C@]3(C)C(=CC[C@@H]4[C@@]5(C)CC[C@H](OC(=O)c6ccccc6C(=O)O)C(C)(C)[C@@H]5CC[C@]43C)[C@@H]2C1,Activity,[2],5.8%
same,Cmax,[3],1270 ng/mL
same,Activity,[4],29.3%
same,half-life,[5],18.8 h
same,Activity,[6],27.3%
same,logD,[7],0.49
same,Drug metabolism,[8],Metabolite_Detected
same,IC50,[1],2.3 µM
same,Activity,[9],11.1%
same,Activity,[10],20.3%
same,Activity,[11],34.2%
same,MRT inf,[12],23.4 h
same,Activity,[13],40.8%
same,MRT last,[14],14.9 h
same,AUC(0-t) at 48 h,[15],9340 ng·h/mL
same,Activity,[16],32.3%
same,Activity,[17],19.8%
same,Activity,[18],Non-Toxic
same,Activity,[19],Non-Toxic
same,solubility,[20],Soluble
same,Activity,[21],72.8%
same,AUC(0-inf),[22],10900 ng·h/mL
same,Tmax,[23],1.46 h
C[C@H]1[C@H](C)CC[C@]2(C(=O)O)CC[C@]3(C)C(=CC[C@@H]4[C@@]5(C)CC[C@H](OC(=O)CCCC(=O)O)C(C)(C)[C@@H]5CC[C@]43C)[C@H]12,IC50,[1],3.4 µM
